Measured values as given in ChEMBL document CHEMBL3244088, “Antitumor agents 32. Synthesis and antitumor activity of cyclopentenone derivatives related to helenalin” (1978).
≈ marks a conversion by molar mass, not a printed value.

Legend:
Type in all cases: functional
P388 [1] = assay: Antitumor activity against mouse P388 cells allografted in DBA/2 mouse assessed as increase in survival rate at 5 mg/kg/day, ip administered for 2 weeks relative to control; conditions: route intraperitoneal
[2] = Cytotoxicity against human Hep2 cells assessed a growth inhibition by rapid microtiter technique; conditions: HEp-2, read-out: ED50 (the source's name)
Summary of the method: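 Human laryngeal epidermoid carcinoma H.Ep.-2 cells run in a rapid microtiter cytotoxicity assay. ED50 is calculated as the dose that inhibits net cell growth to 50% of control growth. Compounds with ED50 ≤ 4 µg/mL are scored active.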

W256 [3] = assay: Antitumor activity against […] allografted in Sprague-Dawley rat assessed as increase in survival rate at 2.5 mg/kg/day, ip relative to control; conditions: route intraperitoneal
Summary of the method: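 Walker 256 ascites carcinosarcoma: 10^6 tumor cells implanted ip into male Sprague-Dawley rats (~80 g), with daily ip dosing of compounds. Result expressed as T/C; a T/C ≥ 125% counts as active. Melphalan was the positive standard. Animal numbers per group were recorded for each test.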

P388 [4] = assay: Antitumor activity against mouse P388 cells allografted in DBA/2 mouse assessed as increase in survival rate at 4 mg/kg/day, ip administered for 2 weeks relative to control; conditions: route intraperitoneal
W256 [5] = assay: Antitumor activity against […] allografted in Sprague-Dawley rat assessed as increase in survival rate at 1.25 mg/kg/day, ip relative to control; conditions: route intraperitoneal
P388 [6] = assay: Antitumor activity against mouse P388 cells allografted in DBA/2 mouse assessed as increase in survival rate at 25 mg/kg/day, ip administered for 2 weeks relative to control; conditions: route intraperitoneal
P388 [7] = assay: Antitumor activity against mouse P388 cells allografted in DBA/2 mouse assessed as increase in survival rate at 16.8 mg/kg/day, ip administered for 2 weeks relative to control; conditions: route intraperitoneal

| SMILES | T/C (P388 [1]) [%] | EC50 [2] [µg/mL] | T/C (W256 [3]) [%] | T/C (P388 [4]) [%] | T/C (W256 [5]) [%] | T/C (P388 [6]) [%] | T/C (P388 [7]) [%] |
| --- | --- | --- | --- | --- | --- | --- | --- |
| CC1(CO)CC=CC1=O (stereo not drawn) | 105 | 15.8 (≈ 125 µM) | 100 |  |  |  |  |
| CC(=O)OCC1(C)CC=CC1=O (stereo not drawn) | 105 | 18.3 (≈ 109 µM) | 105 |  |  |  |  |
| CC1(COC(=O)/C=C/c2ccccc2)CC=CC1=O (stereo not drawn) |  | 3.5 (≈ 13.7 µM) | 136 | 131 |  |  |  |
| COc1cc(C(=O)OCC2(C)CC=CC2=O)cc(OC)c1OC (stereo not drawn) | 140 | 3.6 (≈ 11.2 µM) |  |  | 223 |  |  |
| CC1(COC(=O)CCCCCCCCC(=O)OCC2(C)CC=CC2=O)CC=CC1=O (stereo not drawn) |  | 14.6 (≈ 34.9 µM) | 108 | 109 |  |  |  |
| CCOC(=O)C1(C)CC=CC1=O (stereo not drawn) | 103 | 17.2 (≈ 102 µM) | 103 |  |  |  |  |
| O=C1C=CCC1 | 121 | > 50 | 188 |  |  |  |  |
| CCOC(=O)/C=C/c1ccccc1 [ETHYL CINNAMATE] |  | > 50 |  |  |  |  |  |
| O=c1[nH]cc(F)c(=O)[nH]1 [FLUOROURACIL] |  |  |  |  |  | 186 |  |
| C=C1C(=O)O[C@@H]2C[C@@H](C)[C@@H]3C=CC(=O)[C@@]3(C)[C@@H](O)[C@H]12 [HELENALIN] |  | 0.08 (≈ 0.305 µM) | 316 |  |  |  | 127 |
| N[C@@H](Cc1ccc(N(CCCl)CCCl)cc1)C(=O)O [MELPHALAN] |  |  | 317 |  |  | 168 |  |
